Test results taken from ChEMBL document CHEMBL5120825, “The azulene scaffold from a medicinal chemist's perspective: Physicochemical and in vitro parameters relevant for drug discovery” (Eur J Med Chem, 2022).
Values after ≈ are worked out from the molar mass of the structure shown.

Tests used:
[1] = Photostability of the compound at pH 5.3 assessed as compound degradation administered as solution irradiated with sun light and measured after 7 days by HPLC analysis; assay type: physicochemical; settings: time 7 day, read-out: Drug degradation
In short: (§1)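 Compound in solution was kept for 7 days under "mild" light-stress conditions, with no pH adjustment. The pH listed for each compound is the solution's own intrinsic pH. Result is % degradation of parent.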

[2] = Stability of the compound at pH 7.4 assessed as half life measured after 24 hrs in presence of GSH by HPLC analysis; assay type: physicochemical; settings: solution with GSH
[3] = Permeability of the compound at pH 7.4 by PAMPA assay; assay type: ADME; settings: read-out: permeability
[4] = Metabolic stability in human liver microsomes assessed as hepatic blood flow at 1 uM preincubated with compound followed by NADPH addition by LC-MS/MS analysis; assay type: ADME, Microsome; settings: read-out: QH
[5] = Photostability of the compound assessed as compound degradation administered as solid irradiated with sun light and measured after 7 days by HPLC analysis
[6] = Aqueous solubility of the compound at pH 2.2 incubated for 24 hrs under shaking condition by LC-UV analysis; assay type: physicochemical; settings: aqueous medium
In short: (§2)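 The highest concentration tested was 250 μM, so results are capped at that level. Values are reported in µg/ml.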

[7] = Hydrolytic stability of the compound in aqueous buffer at pH 7.4 assessed as compound decomposition measured after 3 days by HPLC analysis; assay type: physicochemical; settings: time 3 day, read-out: Drug degradation
In short: (§3)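 Compound was held for 3 days at 40 °C in 0.1 M HCl in water or in aqueous buffer at pH 7.4. Dissolution was confirmed by eye, and decomposition is reported as % loss of parent.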

[8] = Octanol-water partition coefficient, logD of the compound at pH 11 by HPLC analysis; assay type: physicochemical; settings: read-out: logD
[9] = Octanol-water partition coefficient, logD of the compound at pH 2 by HPLC analysis; assay type: physicochemical
[10] = Hydrolytic stability of the compound in aqueous HCl assessed as compound decomposition measured after 3 days by HPLC analysis; assay type: physicochemical; settings: time 3 day, read-out: Drug degradation; in short: as §3
[11] = Aqueous solubility of the compound at pH 4.5 incubated for 24 hrs under shaking condition by LC-UV analysis; assay type: physicochemical; settings: aqueous medium; in short: as §2
[12] = Lipophilicity, logP of the compound; assay type: physicochemical; settings: octanol/water
[13] = Aqueous solubility of the compound at pH 6.8 incubated for 24 hrs under shaking condition by LC-UV analysis; assay type: physicochemical; settings: aqueous medium; in short: as §2
Cytochrome P450 2D6 = Cytochrome P450 2D6 (Homo sapiens, UniProt P10635); assay: Inhibition of CYP2D6 in human liver microsomes using dextromethorphan as substrate preincubated with compound followed by NADPH addition by LC-MS/MS analysis; assay type: ADME, Microsome
Cytochrome P450 3A4 = Cytochrome P450 3A4 (Homo sapiens, UniProt P08684); assay: Inhibition of CYP3A4 in human liver microsomes using midazolam as substrate preincubated with compound followed by NADPH addition by LC-MS/MS analysis; assay type: ADME, Microsome
[14] = Cytotoxicity against human HepG2 cells assessed as cell growth inhibition incubated for 24 hrs by MTT assay; assay type: toxicity, cell-based
In short: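 HepG2 human hepatoma cells were exposed to compound at concentrations up to 400 µM and viability was read by MTT. The result is given in µM.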

Cytochrome P450 2C19 = Cytochrome P450 2C19 (Homo sapiens, UniProt P33261); assay: Inhibition of CYP2C19 in human liver microsomes using mephenytoin as substrate preincubated with compound followed by NADPH addition by LC-MS/MS analysis; assay type: ADME, Microsome
Cytochrome P450 2C8 = molecular target: T1, Cytochrome P450 2C8 (Homo sapiens, UniProt P10632); assay: Inhibition of CYP2C8 in human liver microsomes using amodiaquine as substrate preincubated with compound followed by NADPH addition by LC-MS/MS analysis; assay type: ADME, Microsome
T1 sequence (P10632 whole entry): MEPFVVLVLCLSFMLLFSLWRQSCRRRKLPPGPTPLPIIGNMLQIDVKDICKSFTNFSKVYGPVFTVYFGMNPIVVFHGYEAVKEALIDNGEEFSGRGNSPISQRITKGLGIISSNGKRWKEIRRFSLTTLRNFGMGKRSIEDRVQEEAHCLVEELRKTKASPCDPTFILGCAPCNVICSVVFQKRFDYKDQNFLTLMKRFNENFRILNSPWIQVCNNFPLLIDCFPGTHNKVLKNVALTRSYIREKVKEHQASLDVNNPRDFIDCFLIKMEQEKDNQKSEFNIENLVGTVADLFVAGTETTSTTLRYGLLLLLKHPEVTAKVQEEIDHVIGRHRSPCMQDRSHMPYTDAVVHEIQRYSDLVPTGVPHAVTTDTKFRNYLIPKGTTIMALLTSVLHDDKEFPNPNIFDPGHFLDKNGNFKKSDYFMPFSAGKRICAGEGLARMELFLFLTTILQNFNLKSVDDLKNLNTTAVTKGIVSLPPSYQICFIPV

Cytochrome P450 2C9 = Cytochrome P450 2C9 (Homo sapiens, UniProt P11712); assay: Inhibition of CYP2C9 in human liver microsomes using diclofenac as substrate preincubated with compound followed by NADPH addition by LC-MS/MS analysis; assay type: ADME, Microsome
[15] = Photostability of the compound assessed as compound degradation administered as aqueous solution irradiated with UV and measured after 24 hrs by HPLC analysis
[16] = Photostability of the compound at pH 5.8 assessed as compound degradation administered as solution irradiated with sun light and measured after 7 days by HPLC analysis; assay type: physicochemical; settings: time 7 day, read-out: Drug degradation; in short: as §1
[17] = Photostability of the compound at pH 8.7 assessed as compound degradation administered as solution irradiated with sun light and measured after 7 days by HPLC analysis; assay type: physicochemical; settings: time 7 day, read-out: Drug degradation; in short: as §1
[18] = Photostability of the compound at pH 4.0 assessed as compound degradation administered as solution irradiated with sun light and measured after 7 days by HPLC analysis; assay type: physicochemical; settings: time 7 day, read-out: Drug degradation; in short: as §1
[19] = Dissociation constant, pKa of the compound by dip probe absorption spectroscopy; assay type: physicochemical
[20] = Photostability of the compound at pH 7.1 assessed as compound degradation administered as solution irradiated with sun light and measured after 7 days by HPLC analysis; assay type: physicochemical; settings: time 7 day, read-out: Drug degradation; in short: as §1

Chain of Cytochrome P450 2C19 (P33261 whole entry): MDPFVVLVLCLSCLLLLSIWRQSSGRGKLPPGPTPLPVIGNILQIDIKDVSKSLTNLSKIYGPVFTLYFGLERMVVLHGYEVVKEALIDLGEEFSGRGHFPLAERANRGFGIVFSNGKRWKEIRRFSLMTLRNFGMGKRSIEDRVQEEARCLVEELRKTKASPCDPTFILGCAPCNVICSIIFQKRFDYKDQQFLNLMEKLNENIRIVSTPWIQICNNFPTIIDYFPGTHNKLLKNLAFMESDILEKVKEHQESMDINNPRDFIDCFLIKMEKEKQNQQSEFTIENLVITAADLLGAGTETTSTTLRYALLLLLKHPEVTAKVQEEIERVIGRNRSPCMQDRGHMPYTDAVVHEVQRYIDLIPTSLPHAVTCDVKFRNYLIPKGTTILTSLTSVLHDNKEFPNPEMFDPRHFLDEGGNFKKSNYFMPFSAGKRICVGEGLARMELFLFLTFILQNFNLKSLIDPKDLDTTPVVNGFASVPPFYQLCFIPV
Chain of Cytochrome P450 2D6 (P10635 whole entry): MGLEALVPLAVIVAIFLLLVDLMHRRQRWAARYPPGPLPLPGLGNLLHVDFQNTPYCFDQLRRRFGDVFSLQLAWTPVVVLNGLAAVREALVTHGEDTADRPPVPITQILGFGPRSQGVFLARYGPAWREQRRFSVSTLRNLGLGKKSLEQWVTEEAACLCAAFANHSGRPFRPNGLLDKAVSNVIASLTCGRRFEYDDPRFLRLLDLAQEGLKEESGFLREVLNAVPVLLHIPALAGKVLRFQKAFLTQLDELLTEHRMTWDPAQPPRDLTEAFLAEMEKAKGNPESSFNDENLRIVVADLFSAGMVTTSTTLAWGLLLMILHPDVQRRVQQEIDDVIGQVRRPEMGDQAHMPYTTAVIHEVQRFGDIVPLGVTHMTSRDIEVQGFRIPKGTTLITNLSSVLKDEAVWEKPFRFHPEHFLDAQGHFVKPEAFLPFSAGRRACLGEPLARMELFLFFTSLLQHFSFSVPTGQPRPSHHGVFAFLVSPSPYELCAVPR
Chain of Cytochrome P450 3A4 (P08684 whole entry): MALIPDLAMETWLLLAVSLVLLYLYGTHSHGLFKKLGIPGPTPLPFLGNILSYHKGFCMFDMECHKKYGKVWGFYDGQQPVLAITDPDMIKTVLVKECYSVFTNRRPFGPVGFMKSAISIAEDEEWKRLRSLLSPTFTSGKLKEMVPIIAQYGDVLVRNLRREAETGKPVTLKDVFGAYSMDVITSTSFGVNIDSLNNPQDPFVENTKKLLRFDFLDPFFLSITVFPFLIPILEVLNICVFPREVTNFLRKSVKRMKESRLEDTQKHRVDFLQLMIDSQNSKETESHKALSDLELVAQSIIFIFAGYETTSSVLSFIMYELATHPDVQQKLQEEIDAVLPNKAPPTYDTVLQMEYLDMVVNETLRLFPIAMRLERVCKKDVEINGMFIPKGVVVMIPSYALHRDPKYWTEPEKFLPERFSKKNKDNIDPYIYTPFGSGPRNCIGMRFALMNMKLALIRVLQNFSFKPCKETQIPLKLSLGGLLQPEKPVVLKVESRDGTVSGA
Chain of Cytochrome P450 2C9 (P11712 whole entry): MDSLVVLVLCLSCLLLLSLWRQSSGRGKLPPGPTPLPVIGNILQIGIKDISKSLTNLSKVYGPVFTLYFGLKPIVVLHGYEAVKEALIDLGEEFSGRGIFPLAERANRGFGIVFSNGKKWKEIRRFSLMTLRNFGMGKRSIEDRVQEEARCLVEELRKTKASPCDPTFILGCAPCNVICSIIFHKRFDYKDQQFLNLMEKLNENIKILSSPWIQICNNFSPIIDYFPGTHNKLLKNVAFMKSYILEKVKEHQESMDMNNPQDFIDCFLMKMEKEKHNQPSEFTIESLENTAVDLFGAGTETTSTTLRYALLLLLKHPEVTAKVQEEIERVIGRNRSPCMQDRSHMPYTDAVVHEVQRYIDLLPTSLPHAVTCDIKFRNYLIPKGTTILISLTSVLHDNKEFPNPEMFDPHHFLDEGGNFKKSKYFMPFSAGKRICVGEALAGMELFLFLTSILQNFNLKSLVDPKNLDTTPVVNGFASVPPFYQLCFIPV

Structure (SMILES) | half-life [2] [days] | Papp [3] [×10⁻⁶ cm/s] | hepatic extraction ratio at 1 µM [4] | degraded at 168 h [5] [%] | solubility thermodynamic at 24 h [6] [µg/mL] | logD [8] | logD ([9]; read-out: logD) | solubility thermodynamic at 24 h [11] [µg/mL] | logP ([12]; read-out: logP) | solubility thermodynamic at 24 h [13] [µg/mL] | other results
CN(C)C(=O)Cc1ccc2cccc-2cc1 | > 41.7 | 8.7 | 0.27 | < 0.5 | > 44 | 2.2 | 2.5 | > 45 | 2.2 | > 43 | degraded at 168 h [1]: 12%; degraded at 72 h [7]: < 0.5%; degraded at 72 h [10]: 2%
COCC(=O)Nc1cc2cccccc-2c1 |  |  |  |  |  |  |  |  |  |  | IC50 (Cytochrome P450 2D6): > 50 µM; IC50 (Cytochrome P450 3A4): > 50 µM; EC50 at 24 h [14]: > 400 µM; IC50 (Cytochrome P450 2C19): 22 µM; IC50 (Cytochrome P450 2C8): > 50 µM; IC50 (Cytochrome P450 2C9): > 50 µM
O=C(NCCc1c[nH]c2ccccc12)c1ccc2ccc(C(=O)c3ccccc3)c-2cc1 |  | 0.03 | 0.69 |  | < 1 | 4.3 | 4.4 | < 1 | 4.3 | < 1 | 
CN(C)C(=O)c1cn(C)c2ccccc12 |  | 6.7 | 0.55 |  | > 51 | 1.3 |  | > 51 |  | > 51 | logD [9]: 1.8; degraded at 24 h [15]: < 0.5%; logP [12]: 1.3
c1cc2ccc(CN3CCCCC3)ccc-2c1 |  | 3.4 | 0.75 | < 0.5 | > 56 | > 5.5 | 0.8 |  | > 5.5 | 31 (≈ 138 µM) | IC50 (Cytochrome P450 2D6): 17 µM; IC50 (Cytochrome P450 3A4): > 50 µM; degraded at 168 h [17]: 3.5%; IC50 (Cytochrome P450 2C19): 2.3 µM; IC50 (Cytochrome P450 2C8): > 50 µM; IC50 (Cytochrome P450 2C9): > 50 µM
CN(C)C(=O)c1c[nH]c2ccccc12 |  | 2.2 | 0.25 |  | > 47 | 0.4 |  | > 47 |  | > 44 | logD [9]: 1.1; degraded at 24 h [15]: < 0.5%; logP [12]: 0.4
O=C(O)c1ccc2cccc-2cc1 | > 41.7 |  |  | < 0.5 |  |  |  |  |  |  | degraded at 168 h [18]: < 0.5%; degraded at 72 h [7]: < 0.5%; pKa [19]: 3.5; degraded at 72 h [10]: 1.5%
O=C(O)c1ccc2cccccc1-2 |  |  |  |  |  |  |  |  |  |  | pKa [19]: 5.1
C=CC(=O)N1C[C@H](Nc2ncnc3[nH]ccc23)CC[C@@H]1C [RITLECITINIB] | 1.33 |  |  |  |  |  |  |  |  |  | 

More lines, main results first:

half-life [2] [days] | Papp [3] [×10⁻⁶ cm/s] | hepatic extraction ratio at 1 µM [4] | degraded at 168 h [5] [%] | solubility thermodynamic at 24 h [6] [µg/mL] | logD [8] | logD ([9]; read-out: logD) | solubility thermodynamic at 24 h [11] [µg/mL] | logP ([12]; read-out: logP) | solubility thermodynamic at 24 h [13] [µg/mL] | Structure (SMILES) | other results
 | 1.8 | < 0.23 | < 0.5 | 14 (≈ 43.8 µM) | 2.2 | 2.3 | 6 (≈ 18.8 µM) | 2.2 | 4 (≈ 12.5 µM) | O=C(NCCO)c1ccc2ccc(C(=O)c3ccccc3)c-2cc1 | IC50 (Cytochrome P450 2D6): > 50 µM; IC50 (Cytochrome P450 3A4): > 50 µM; degraded at 168 h [16]: < 0.5%; IC50 (Cytochrome P450 2C19): > 50 µM; IC50 (Cytochrome P450 2C8): > 50 µM; IC50 (Cytochrome P450 2C9): > 50 µM
> 41.7 | 3.7 | < 0.23 | < 0.5 | 4 (≈ 14.4 µM) | 1.7 | 2 | 2 (≈ 7.19 µM) | 1.7 | 2 (≈ 7.19 µM) | O=C(Cn1ccccc1=O)Nc1cc2cccccc-2c1 | degraded at 168 h [20]: 85%; degraded at 72 h [7]: < 0.5%; degraded at 72 h [10]: 3.5%
